In data set [1] the test system is Liver. As to the kind of experiment: Intrinsic clearance in rat liver microsomes at 2.5 uM assessed per gram of liver. The format is ADME, microsome.
Data set [2] concerns the target Metabotropic glutamate receptor 5 (Homo sapiens, UniProt P41594). As to the kind of experiment: Negative allosteric modulation of human mGluR5a expressed in CHO cells assessed as reduction in DHPG-induced cytosolic Ca2+ influx after 10 to 20 mins by fluo-4/AM-dye based fluorometric analysis. The format is functional, cell-based.
Data set [3] has as its target Metabotropic glutamate receptor 5 (Rattus norvegicus, UniProt P31424). The data set is described as follows: Displacement of [3H]M-MPEP from mGluR5 in Sprague-Dawley rat cerebrocortical membranes after 60 mins.
The nature of data set [4]: Plasma concentration in ip dosed Wistar rat at anxiolytic MED administered as suspension after 45 mins during Vogel punished drinking conflict test. The format is ADME, organism-based. The essentials: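 Vehicle was a suspension containing 5% Tween 80, given i.p. at the Vogel minimum effective dose. Plasma was sampled about 45 min after dosing, right after the Vogel punished drinking test.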

Data set [5] deals with Liver. The data set is described as follows: Intrinsic clearance in human liver microsomes at 2.5 uM assessed per gram of liver. The format is ADME, microsome.
For data set [6], the system named is Rattus norvegicus. As to the kind of experiment: Anxiolytic activity in ip dosed Wistar rat assessed as increase in water drinking time during punished period administered as suspension by Vogel punished drinking conflict test. The format is functional. The settings on record: read-out: MED. The essentials:
(§1)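 Vogel punished-drinking test in rats, single i.p. or p.o. dose as suspension in 5% Tween 80; plasma sampled ~45 min after i.p. or ~75 min after p.o. dosing.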

For data set [7], the system named is Rattus norvegicus. As to the kind of experiment: Anxiolytic activity in po dosed Wistar rat assessed as reduction in freezing behavior by contextual fearing test. The format is functional. The note with it: read-out: MED.
Data set [8] has as its system Rattus norvegicus. As to the kind of experiment: Anxiolytic activity in po dosed Wistar rat assessed as increase in water drinking time during punished period administered as suspension by Vogel punished drinking conflict test. The format is functional. The note with it: read-out: MED. The essentials: as §1
For data set [9], the system named is Rattus norvegicus. The data set is described as follows: Toxicity in po dosed Harlan-Wistar rat assessed as decrease in spontaneous locomotor activity photocell-based activity monitor test. The settings on record: in vivo. The format is organism-based. The essentials:
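Male Wistar rats were given 0, 10, 30 or 50 mg/kg p.o. Spontaneous locomotor activity (ambulatory movement) was recorded in a photocell-based activity monitor.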

Data set [10] deals with Rattus norvegicus. As to the kind of experiment: Anxiolytic activity in po dosed Wistar rat assessed as reduction in ultrasonic vocalization. The format is functional.
For data set [11], the system named is Plasma. The data set is described as follows: Plasma concentration in Wistar rat at 30 mg/kg, ip administered as single dose. The format is ADME, organism-based. The note with it: in vivo. The essentials:
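Rats dosed i.p. at 30 mg/kg. Plasma level was taken about 45 min after dosing, at the end of the Vogel session.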

Data set [12] relates to Rattus norvegicus. As to the kind of experiment: Therapeutic index, ratio of MED for effect on spatial learning performance in po dosed Wistar rat by Morris water maze test to MED for anxiolytic activity in Wistar rat by Vogel punished drinking conflict test. The essentials:
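Index is the Morris water maze minimum effective dose (oral, given 1 h before the first daily trial, 4 days of 3 trials) divided by the Vogel punished drinking minimum effective dose.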

Data set [13] has as its system Rattus norvegicus. As to the kind of experiment: Effect on spatial learning performance in po dosed Wistar rat measured as escape latency dosed 1 hr prior to first daily trial by Morris water maze test. The format is ADME, organism-based. The settings on record: in vivo. The essentials:
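Morris water maze with male Harlan-Wistar rats (190–220 g): three trials a day for 4 days, hidden 10 cm platform, video tracking; 30 mg/kg p.o. in Type IV lipid formulation 1 h before first daily trial; plasma taken after last Day 4 trial; 7–17 rats/group.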

The test system of data set [14] is Plasma. As to the kind of experiment: Plasma concentration in Wistar rat at 30 mg/kg, po administered as single dose. The format is ADME, organism-based. The settings on record: in vivo.
The test system of data set [15] is Rattus norvegicus. The data set is described as follows: Therapeutic index, ratio of plasma concentration causing effect on spatial learning performance in po dosed Wistar rat by Morris water maze test to plasma concentration causing anxiolytic activity in Wistar rat by Vogel punished drinking conflict test. The essentials:
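Index is the plasma level in rats at 30 mg/kg p.o. in the Morris water maze (sampled after the last trial on Day 4) divided by the plasma level at the Vogel minimum effective dose. Vogel plasma was sampled right after the test.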

Data set [16] is described as follows: Plasma concentration in ip dosed Wistar rat at anxiolytic MED administered as suspension after 75 mins during Vogel punished drinking conflict test. The format is ADME, organism-based.

The record followed here is ChEMBL document CHEMBL4007421, “Discovery and Preclinical Characterization of 3-((4-(4-Chlorophenyl)-7-fluoroquinoline-3-yl)sulfonyl)benzonitrile, a Novel Non-acetylenic Metabotropic Glutamate Receptor 5 (mGluR5) Negative Allosteric Modulator for Psychiatric Indications” (J Med Chem, 2017).

Chain of Metabotropic glutamate receptor 5 (Rattus norvegicus, UniProt P31424) (P31424 whole entry): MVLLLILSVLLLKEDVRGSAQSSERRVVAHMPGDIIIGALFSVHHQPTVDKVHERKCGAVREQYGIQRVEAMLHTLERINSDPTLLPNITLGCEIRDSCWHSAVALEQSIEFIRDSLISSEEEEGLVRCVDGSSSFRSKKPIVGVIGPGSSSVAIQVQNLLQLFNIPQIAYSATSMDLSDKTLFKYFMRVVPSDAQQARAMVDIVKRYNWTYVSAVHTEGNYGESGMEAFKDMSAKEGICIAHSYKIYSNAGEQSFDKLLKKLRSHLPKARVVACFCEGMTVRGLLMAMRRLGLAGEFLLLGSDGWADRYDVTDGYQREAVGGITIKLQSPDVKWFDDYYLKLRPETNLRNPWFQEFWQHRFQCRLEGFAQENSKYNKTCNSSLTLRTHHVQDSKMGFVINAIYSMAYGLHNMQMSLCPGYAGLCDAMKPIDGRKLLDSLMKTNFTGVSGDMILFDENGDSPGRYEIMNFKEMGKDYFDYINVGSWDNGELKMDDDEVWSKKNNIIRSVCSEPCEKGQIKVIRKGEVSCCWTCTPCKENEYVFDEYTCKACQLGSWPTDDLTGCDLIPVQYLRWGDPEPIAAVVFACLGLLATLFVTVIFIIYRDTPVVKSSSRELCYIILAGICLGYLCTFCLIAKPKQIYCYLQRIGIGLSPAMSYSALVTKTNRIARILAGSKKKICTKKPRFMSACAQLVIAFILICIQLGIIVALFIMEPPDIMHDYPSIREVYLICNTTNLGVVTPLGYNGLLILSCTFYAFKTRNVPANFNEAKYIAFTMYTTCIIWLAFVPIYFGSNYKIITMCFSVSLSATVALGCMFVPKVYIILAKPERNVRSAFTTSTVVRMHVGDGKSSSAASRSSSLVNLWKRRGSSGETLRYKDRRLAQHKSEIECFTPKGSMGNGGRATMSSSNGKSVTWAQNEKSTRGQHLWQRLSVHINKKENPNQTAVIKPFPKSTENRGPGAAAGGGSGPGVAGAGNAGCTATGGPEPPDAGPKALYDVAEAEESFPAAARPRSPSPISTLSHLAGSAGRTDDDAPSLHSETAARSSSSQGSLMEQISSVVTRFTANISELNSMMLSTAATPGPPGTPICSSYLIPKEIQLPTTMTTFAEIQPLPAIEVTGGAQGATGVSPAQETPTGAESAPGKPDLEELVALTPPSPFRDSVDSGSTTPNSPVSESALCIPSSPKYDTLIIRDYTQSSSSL
Chain of Metabotropic glutamate receptor 5 (Homo sapiens, UniProt P41594) (P41594 whole entry): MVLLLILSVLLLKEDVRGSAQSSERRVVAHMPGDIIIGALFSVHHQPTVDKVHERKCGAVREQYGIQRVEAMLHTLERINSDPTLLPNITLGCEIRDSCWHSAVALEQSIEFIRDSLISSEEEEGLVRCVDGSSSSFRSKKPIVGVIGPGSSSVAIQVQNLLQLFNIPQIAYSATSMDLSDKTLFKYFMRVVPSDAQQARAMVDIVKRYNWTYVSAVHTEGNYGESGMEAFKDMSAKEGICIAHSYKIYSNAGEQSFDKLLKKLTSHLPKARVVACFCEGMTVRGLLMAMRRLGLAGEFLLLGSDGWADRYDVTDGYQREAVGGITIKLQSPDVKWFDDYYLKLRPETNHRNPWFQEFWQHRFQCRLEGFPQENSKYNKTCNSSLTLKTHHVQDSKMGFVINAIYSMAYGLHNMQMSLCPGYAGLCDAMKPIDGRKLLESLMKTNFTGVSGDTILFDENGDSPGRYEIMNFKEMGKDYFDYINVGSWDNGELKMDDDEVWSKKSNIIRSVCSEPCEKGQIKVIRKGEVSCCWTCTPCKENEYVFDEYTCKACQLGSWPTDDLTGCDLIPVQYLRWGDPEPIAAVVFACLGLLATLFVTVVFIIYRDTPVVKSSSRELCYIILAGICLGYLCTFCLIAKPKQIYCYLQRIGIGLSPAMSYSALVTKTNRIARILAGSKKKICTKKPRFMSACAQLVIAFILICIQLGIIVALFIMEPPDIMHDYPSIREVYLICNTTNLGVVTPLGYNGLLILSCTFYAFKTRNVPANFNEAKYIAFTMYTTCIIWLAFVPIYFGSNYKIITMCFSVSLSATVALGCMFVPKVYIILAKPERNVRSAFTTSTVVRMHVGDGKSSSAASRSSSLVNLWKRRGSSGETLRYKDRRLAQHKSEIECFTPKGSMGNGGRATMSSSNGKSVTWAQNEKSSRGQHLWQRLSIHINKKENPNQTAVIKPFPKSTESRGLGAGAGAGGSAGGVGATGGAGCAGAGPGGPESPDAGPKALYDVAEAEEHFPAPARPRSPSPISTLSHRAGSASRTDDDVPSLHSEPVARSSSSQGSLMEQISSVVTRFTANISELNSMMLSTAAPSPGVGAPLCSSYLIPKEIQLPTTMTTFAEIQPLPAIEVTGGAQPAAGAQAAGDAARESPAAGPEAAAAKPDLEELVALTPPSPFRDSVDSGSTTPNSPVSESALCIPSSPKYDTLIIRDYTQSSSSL

Take `O=S(=O)(c1cc(Cl)cc(Cl)c1)c1cnc2c(F)cccc2c1-c1ccc(F)cc1`: the CLint with Liver [1] came out at 1.06 mL/min/g; in the data set on Liver [5], 1.01 mL/min/g. In addition, the IC50 in [2] was determined as 25 nM. The same compound came in with a Ki in data set [3] of 6.8 nM. For the same compound, the concentration at 0.75 h in data set [4] is 119 nM. Further, the minimal effective dose with Rattus norvegicus [6] turned out to be 30 mg/kg.
As for `CN1C(=O)CN=C(c2ccccc2)c2cc(Cl)ccc21` [DIAZEPAM], the values for the minimal effective dose with Rattus norvegicus [7] and with Rattus norvegicus [8] were > 10 mg/kg and 2.5 mg/kg, respectively. Moreover, the ED50 in the data set on Rattus norvegicus [9] came to 9.7 mg/kg; in the data set on Rattus norvegicus [10], 7.8 mg/kg.
As for `O=S(=O)(c1cc(F)cc(F)c1)c1cnc2cc(F)ccc2c1-c1ccc(F)cc1`, the CLint with Liver [1] amounted to 0.93 mL/min/g; with Liver [5], 0.01 mL/min/g. In the data set on Plasma [11], the concentration is 206 nM. The IC50 in [2] was 25 nM. In data set [3], this compound yielded a Ki of 18 nM. Further, the values for the minimal effective dose in the data set on Rattus norvegicus [8] and in the data set on Rattus norvegicus [6] were > 10 mg/kg and > 30 mg/kg, respectively.
For the compound `O=S(=O)(c1ccc(F)c(Cl)c1)c1cnc2cc(F)ccc2c1-c1ccc(F)cc1`, the CLint was 0.89 mL/min/g in the data set on Liver [1] and 0.69 mL/min/g with Liver [5]. In addition, the values for the TI entry in the data set with Rattus norvegicus [12] and in the data set with Rattus norvegicus [15] were “<=10” and “<=9.1”, respectively. Besides, the Activity entry in the data set with Rattus norvegicus [13] was “Toxic”. Moreover, the IC50 in data set [2] was 21 nM. Besides, the affinity in data set [3] corresponds to a Ki of 5.2 nM. The compound also returned a concentration at 0.75 h in [4] of 71 nM. The compound further registered a concentration in the data set with Plasma [14] of 968 nM. Also, the minimal effective dose in the data set on Rattus norvegicus [8] turned out to be 3 mg/kg; with Rattus norvegicus [6] it was 10 mg/kg.
As to `O=S(=O)(c1cc(Cl)cc(Cl)c1)c1cnc2cc(F)ccc2c1-c1cccc(F)c1`, the CLint in the data set on Liver [1] was determined as 1.53 mL/min/g; in the data set on Liver [5], 0.41 mL/min/g. In addition, the IC50 in data set [2] is 35 nM. The compound also came in with a Ki in data set [3] of 10.7 nM. In [4], this compound yielded a concentration at 0.75 h of 90.6 nM. Also, in the data set on Rattus norvegicus [6], the minimal effective dose was 30 mg/kg.
For the compound `Cc1cccc(C#Cc2ccccc2)n1`, the CLint with Liver [1] is 0.19 mL/min/g; with Liver [5], 1.61 mL/min/g. Moreover, the minimal effective dose in the data set with Rattus norvegicus [8] and in the data set with Rattus norvegicus [6] was 3 mg/kg in each case.
In the case of `O=S(=O)(c1cc(Cl)cc(Cl)c1)c1cnc2cc(F)ccc2c1-c1ccc(F)cc1`, the CLint in the data set on Liver [1] worked out at 1.15 mL/min/g; in the data set on Liver [5], 0.18 mL/min/g. Also, the IC50 in data set [2] is 25 nM. The compound also registered a concentration at 1.25 h in [16] of 165 nM. Moreover, the minimal effective dose with Rattus norvegicus [6] is > 30 mg/kg.
As for `O=S(=O)(c1ccc(F)c(F)c1)c1cnc2cc(F)ccc2c1-c1ccc(F)cc1`, the figures for the CLint in the data set with Liver [1] and with Liver [5] were 0.67 mL/min/g and 0.44 mL/min/g, respectively. In the data set on Plasma [11], this compound had a concentration of 247 nM. Besides, the IC50 in data set [2] came out at 43 nM. The Ki in data set [3] was 19.1 nM. Also, the minimal effective dose with Rattus norvegicus [6] is > 30 mg/kg.
Regarding `O=S(=O)(c1ccc(F)c(F)c1)c1cnc2c(F)cccc2c1-c1ccc(Cl)cc1`, the CLint was 0.2 mL/min/g in the data set on Liver [1] and 0.28 mL/min/g in the data set on Liver [5]. Besides, the IC50 in [2] is 13 nM. In addition, the concentration at 0.75 h in data set [4] came out at 59.7 nM. In the data set on Plasma [14], this compound registered a concentration of 196 nM. Further, the minimal effective dose in the data set on Rattus norvegicus [8] is > 30 mg/kg; with Rattus norvegicus [6] it was 3 mg/kg.
On to `O=S(=O)(c1cccc(F)c1)c1cnc2c(F)cccc2c1-c1ccc(F)cc1`, for which the CLint in the data set with Liver [1] was 0.2 mL/min/g; with Liver [5], 0.19 mL/min/g. Moreover, the IC50 in data set [2] was 69 nM. The compound further gave a Ki in data set [3] of 31.6 nM. In data set [4], the concentration at 0.75 h is 1210 nM. For the same compound, the minimal effective dose in the data set on Rattus norvegicus [6] is 30 mg/kg.
For the compound `O=S(=O)(c1cc(F)cc(F)c1)c1cnc2cc(F)ccc2c1-c1cccc(F)c1`, the CLint with Liver [1] turned out to be 1.8 mL/min/g; in the data set with Liver [5], 0.06 mL/min/g. The compound also gave a concentration with Plasma [11] of 63 nM. Moreover, the IC50 in [2] came out at 74 nM. In data set [3], this compound gave a Ki of 32.6 nM. The minimal effective dose with Rattus norvegicus [6] is > 30 mg/kg.
Turning to `O=S(=O)(c1ccc(F)c(Cl)c1)c1cnc2cc(F)ccc2c1-c1ccc(Cl)cc1`, the CLint in the data set on Liver [1] was found to be 0.45 mL/min/g; with Liver [5], 0.39 mL/min/g. For the same compound, the TI in the data set with Rattus norvegicus [12] is given as 10; in the data set with Rattus norvegicus [15] it was 3.9. Also, the Activity entry in the data set on Rattus norvegicus [13] is recorded as “Toxic”. Also, the IC50 in [2] came out at 27 nM. The same compound had an inhibitory constant (Ki) in [3] of 8.3 nM. In data set [4], this compound registered a concentration at 0.75 h of 373 nM. This compound came in with a concentration in the data set with Plasma [14] of 866 nM. Also, the results for the minimal effective dose in the data set on Rattus norvegicus [8] and with Rattus norvegicus [6] were 3 to 10 mg/kg and 30 mg/kg, respectively.
Regarding `N#Cc1cccc(S(=O)(=O)c2cnc3cc(F)ccc3c2-c2ccc(F)cc2)c1`, the CLint was 0.7 mL/min/g with Liver [1] and 0.39 mL/min/g in the data set on Liver [5]. In addition, the values for the TI with Rattus norvegicus [12] and with Rattus norvegicus [15] were 10 and “<=8.4”, respectively. Besides, the Activity entry in the data set on Rattus norvegicus [13] is “Toxic”. Also, the IC50 in data set [2] is 20 nM. This compound registered a Ki in data set [3] of 6.5 nM. In data set [4], this compound gave a concentration at 0.75 h of 208 nM. In addition, the concentration in the data set with Plasma [14] turned out to be 1280 nM. Moreover, the minimal effective dose in the data set with Rattus norvegicus [8] was 3 to 10 mg/kg; in the data set on Rattus norvegicus [6], 10 mg/kg.
Take `O=S(=O)(c1cc(Cl)cc(Cl)c1)c1cnc2cc(F)ccc2c1-c1ccc(Cl)cc1`: the CLint in the data set with Liver [1] turned out to be 0.77 mL/min/g; in the data set on Liver [5], 0.13 mL/min/g. Further, in [2], the IC50 was found to be 94 nM. For the same compound, the affinity in data set [3], expressed as Ki, was 30.3 nM. For the same compound, in data set [4], the concentration at 0.75 h was 377 nM. Also, the minimal effective dose with Rattus norvegicus [6] was determined as 30 mg/kg.
In the case of `O=S(=O)(c1ccc(F)c(F)c1)c1cnc2cc(F)ccc2c1-c1ccc(Cl)cc1`, the results for the CLint in the data set on Liver [1] and in the data set with Liver [5] were 1.41 mL/min/g and 0.01 mL/min/g, respectively. Besides, the IC50 in data set [2] stood at 22 nM. The same compound displayed a Ki in data set [3] of 17.1 nM. For the same compound, the minimal effective dose with Rattus norvegicus [8] and with Rattus norvegicus [6] was 10 mg/kg in each case.
With `O=S(=O)(c1cc(F)cc(F)c1)c1cnc2c(F)cccc2c1-c1ccc(F)cc1`, the figures for the CLint in the data set with Liver [1] and in the data set on Liver [5] were 0.63 mL/min/g and 0.69 mL/min/g, respectively. Further, the IC50 in [2] worked out at 12 nM. The same compound registered a Ki in data set [3] of 13.3 nM. Also, in data set [4], the concentration at 0.75 h was 151 nM. Also, in the data set with Rattus norvegicus [6], the minimal effective dose stood at 30 mg/kg.
